From PubChem
PTEN del growth = PTEN-deleted cell growth suppression; HCT116 PTEN-null viability, CellTiter-Glo, 60 h; stronger effect = lower value; viability, % at 10 µM; hit rate 1.2% among 140,000; AID 827;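 active means viability at or below a set limit, 4 SD under the median of all tested compounds, cut at about 3.7% in these data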;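 further: PTEN knockout HCT116 line with beta catenin targeted HCT116 as companion control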
H69AR inhibit = blocks growth of human H69AR lung tumor cells | H69AR lung tumor viability, ATP luminescence, 72 h; stronger effect = lower value | viability, % at 10 µM | hit rate 6% among 85,000 | AID 598;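 active means viability at or below 40%; inactive means viability above 40%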;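 further: multidrug resistant small cell line overexpressing MRP-1 efflux transporter; 100% = mean luminescence of untreated control wells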
Fibroblast inh = blocks proliferation of human lung fibroblasts; LL 47 human lung fibroblast viability, ATP luminescence; stronger effect = lower value; AID 719; viability, % at 10 µM; hit rate 1.1% among 85,000;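 active means viability at or below 50% in the single dose screen; inactive means viability above 50%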;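 further: compound exposure lasted 72 h before the ATP readout; 100% = median luminescence of untreated cell-only wells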
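Material: Human LL 47 lung fibroblast cells | Input: 1,150 cells/well | Buffer or medium: IMEM plus 15% FBS | Compound dosing: 0.1% DMSO in all compound wells | Times: Overnight cell rest, 72 h compound treatment at 37 °C | Signal: CellTiter-Glo luminescence measuring cellular ATP | Measure: % viability versus median cells-only luminescence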
HUVEC prolif 384 = inhibitors of human endothelial cell proliferation | HUVEC proliferation, CellTiter-Glo luminescence, 72 h; stronger effect = lower value | viability, % at 10 µM (by protocol) | hit rate 1.1% among 86,000;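 active means viability at or below 30%; inactive means viability above 30%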;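 further: 100% = median luminescence of DMSO-only cell control wells on each plate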
bCat KO growth = beta-catenin-lacking colon tumor cell growth suppression; hit rate 1.5% among 140,000; HCT116 beta-catenin knockout viability, CellTiter-Glo, 60 h; stronger effect = lower value; viability, % at 10 µM; AID 818;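 active means viability at or under a set limit, the compound median less 4 SD, cut at about 6% in these data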;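 further: 0% = Hyamine 1622 control at 20 µM and 100% = untreated cell control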
Starred values were filed as active, the others as inactive; . = not tested or not shown. This excerpt belongs to a sample that is enriched for hits.

SMILES	PTEN del growth	H69AR inhibit	Fibroblast inh	HUVEC prolif 384	bCat KO growth
COc1ccc(C(=O)Nc2nncs2)cc1S(=O)(=O)N1CC(c2ccccc2)CC1=O (centres undefined)	99.3	60.8	93.0	87.3	100.7
O=C(/C=C/c1cccc([N+](=O)[O-])c1)c1cccs1	1.5*	.	.	.	2.2*
N#Cc1cnn(-c2ncnc3sc4c(c23)CCCC4)c1N	80.4	.	.	.	85.2
CN(C)c1ncc(C2=C(Cl)C(=O)C(N3CCCC3)=C(Cl)C2=O)s1	1.6*	89.2	69.5	22.6*	1.4*
COc1ccc(/C=C2\CN(Cc3ccccc3)C/C(=C\c3ccc(OC)cc3OC)C2=O)c(OC)c1	2.7*	.	.	.	4.8*
COC(=O)c1ccc(CO/N=C(\NC(C)=O)c2nonc2NC(C)=O)cc1	89.2	.	.	.	84.0
C=CCc1c(C)c(C#N)c2nc3ccccc3n2c1NCCN(C)C	91.5	33.0*	96.4	99.0	84.4
COc1cccc(-n2nc(-c3ccnn3-c3ccc(C)cc3)c(=O)n(C)c2=O)c1	89.2	84.7	99.9	101.6	93.4
CSc1nsc(/C=C/Nc2ccc(Cl)cc2)c1C#N	78.6	.	.	.	83.1
CCOC(=O)N1CCN(C(=O)c2cn(C)c(=O)c3c2c2ccccc2n3C)CC1	65.5	39.8*	96.2	93.6	83.7
Cc1nn(-c2ccc(Cl)cc2)c2sc(C(=O)N3CCN(c4ccccn4)CC3)cc12	94.6	21.0*	95.8	35.6	92.0
CC(C)Oc1ccc(C(=O)Nc2ccc(Cl)c(S(=O)(=O)Nc3ccc(Cl)cc3)c2)cc1	3.1*	.	.	.	3.1*
Cc1c(C(=O)Nc2ccccc2[N+](=O)[O-])csc1-c1ccccc1	72.0	.	.	.	64.0
CC(=O)c1c(C)[nH]c(C(=O)CSc2nnc(-c3ccccc3)n2Cc2ccc3c(c2)OCO3)c1C	100.2	20.2*	82.2	12.6*	110.7
COc1ccccc1C1C(C(C)=O)=C(C)N=c2s/c(=C\c3cc(OC)c(OC)c(OC)c3)c(=O)n21 (centres undefined)	73.5	30.4*	92.7	79.7	81.0
Cc1ccc2c(c1C)OC(=O)CC2(C)C	98.0	.	.	.	87.1
Cc1ccccc1S(=O)(=O)NC1OC(=O)C(Cl)=C1Cl (centres undefined)	107.0	7.1*	95.9	100.2	100.7
CCN(CC)c1ccc(NC2=C(Cl)C(=O)c3ccccc3C2=O)cc1	0.5*	.	.	.	0.8*
CSCc1nnc(NC(=O)c2ccc(S(=O)(=O)N(CC(C)C)CC(C)C)cc2)o1	10.6	.	.	.	9.4
Nc1nc(CN2CCCCCC2)nc(Nc2ccccc2)n1	62.9	76.7	106.4	111.6	64.0
N=c1c(C(=O)NCc2ccccc2)cc2c(=O)n3ccccc3nc2n1Cc1ccco1	15.9	39.0*	80.9	78.2	11.4
CCOC(=O)C1CCN(Cc2cnc(Oc3ccc(C(C)(C)C)cc3)s2)CC1	98.9	.	.	.	88.6
COc1ccc(NC(=O)Cn2nnc(-c3ccccc3NC(=O)c3ccco3)n2)cc1	11.7	4.3*	47.6*	21.4*	14.7
O=C(CSc1nnc(-c2cccs2)n1-c1ccccc1)Nc1ccccc1	48.9	63.6	41.5*	79.8	55.7
Cc1ccc(CNc2cc(-c3nn4c(C)nnc4s3)ccc2C)s1	98.4	58.6	62.4	36.3	91.5
SMILES	PTEN del growth	H69AR inhibit	Fibroblast inh	HUVEC prolif 384	bCat KO growth
Oc1ccccc1-c1nnc(SCCN2CCOCC2)n1Cc1ccccc1	2.4*	14.7*	24.3*	87.9	2.7*
Cc1c(NC(=O)c2cc3ccccc3oc2=O)c(=O)n(-c2ccccc2)n1C	99.0	.	.	.	96.1
COc1ccc(-c2noc(CSc3nnc(Cc4ccccc4)n3-c3ccc(Cl)cc3)n2)cc1	68.6	12.8*	103.2	73.5	76.4
Cc1ccc(SC(=O)COc2ccccc2C)cc1	.	1.7*	94.2	72.6	90.5
CC1=CC(C)(C)Nc2ccc(OC(=O)CN3C(=O)CCC3=O)cc21	1.5*	.	.	.	1.0*
O=C(Nc1cccc(S(=O)(=O)Nc2ccccc2Cl)c1)c1ccc(N2CCCC2)c([N+](=O)[O-])c1	89.8	.	.	.	95.4
COC(=O)c1sccc1NC(=O)Cc1ccc(Br)cc1	95.3	.	.	.	93.3
CCCCN(CC)S(=O)(=O)c1ccc(C(=O)N=c2sc3cc(NC(C)=O)ccc3n2C)cc1	0.7*	.	.	.	0.6*
CC(C)(C)c1cc(C(c2cccnc2)N2CCN(CCO)CC2)cc(C(C)(C)C)c1O (centres undefined)	1.7*	2.2*	2.8*	2.2*	1.7*
Cc1ccccc1N=Nc1ccc(O)c2ncccc12	10.9	.	.	.	15.8
O=C(Nc1nnc(SCc2cccc3ccccc23)s1)C1COc2ccccc2O1 (centres undefined)	91.7	.	.	.	75.4
COc1ccc(-n2c(=S)[nH]c3cc(C(=O)NCCCN4CCCC4=O)ccc3c2=O)cc1	12.8	98.2	93.3	92.1	5.2*
C=CCn1c(SCC(=O)Nc2sccc2C(N)=O)nc2ccccc2c1=O	76.4	31.3*	87.6	58.7	75.5
CN1CCN(C2=C(Cl)C(=O)N(c3ccc(Cl)c(Cl)c3)C2=O)CC1	86.1	8.5*	94.2	88.3	81.3
CCCNc1cc(C)c(C#N)c2nc3ccccc3n12	87.2	37.4*	107.5	91.2	88.1
Cc1ccc2c(c1)C(c1ccncc1)=NNC(c1ccc(C(C)C)cc1)=N2	72.3	.	.	.	85.7
Nc1cccc(C(=O)Nc2ccc3nc(-c4cccnc4)[nH]c3c2)c1	93.9	66.3	112.6	109.8	96.5
O=C(c1ccc(Cn2cc(Br)cn2)cc1)N1CCN(c2ccccc2)CC1	42.8	8.8*	90.4	55.2	56.7
COc1ccc(NC(=O)Cn2nnc(-c3ccccc3N)n2)cc1OC	95.5	78.5	95.2	92.6	96.5
Cc1ccc(CNC(=O)/C=C/c2ccc(S(=O)(=O)N3CCOCC3)cc2)cc1	100.0	.	.	.	94.2
CC12CCC(c3c(C(=O)Nc4nccs4)nn(-c4ccccc4)c31)C2(C)C (centres undefined)	1.6*	20.4*	68.8	99.7	1.4*
Cc1nn(-c2ccccc2)c2nc3c(cc12)C(=O)CCC3	77.7	.	.	.	79.1
CC(=O)c1oc2ccccc2c1NC(=O)CN1CCCCC1	94.1	87.9	95.4	92.9	88.6
CC(C)c1ccc(/C=C(\c2nc3ccccc3[nH]2)S(=O)(=O)c2ccccc2)cc1	1.9*	.	.	.	1.8*
O=C(c1ccc(Cl)c(F)c1F)N1CCOCC1	109.1	93.4	98.2	96.5	95.7
SMILES	PTEN del growth	H69AR inhibit	Fibroblast inh	HUVEC prolif 384	bCat KO growth
Cn1nnnc1Sc1ncnc2scc(-c3ccc(F)cc3)c12	3.7*	.	.	.	5.5*
COc1ccc(/C=C2/CCc3ccccc3C2=O)cc1OC	39.1	.	.	.	37.9
CN1C(=O)/C(=C/c2cc(N=Nc3ccccc3)ccc2O)SC1=S	59.8	.	.	.	70.0
O=C1C=C(NCCN2CCOCC2)C(=O)c2cnccc21	1.9*	.	.	.	1.8*
Cc1ccc(Nc2nc(N)nc(CN3CCN(c4ccccc4F)CC3)n2)cc1	76.0	90.3	94.7	75.1	78.7
COc1ccc(C(=O)Nc2cccc(C)c2)cc1S(=O)(=O)N1CCOCC1	91.4	89.6	98.8	92.2	77.8
Cc1cc(C)n(-c2nc3c(c(=O)n(C)c(=O)n3C)n2Cc2cccc(Br)c2)n1	.	101.1	85.9	105.2	.
